Results: ChEMBL document CHEMBL1122430, “Nucleosides. 123. Synthesis of antiviral nucleosides: 5-substituted 1-(2-deoxy-2-halogeno-beta-D-arabinofuranosyl)cytosines and -uracils. Some structure-activity relationships” (1983)

What was measured:
Assay type in all cases: functional
Human alphaherpesvirus 2 = test: Antiherpetic activity against HSV-2; conditions: read-out: ED50 (the source's name)
How it was run: (§1)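 Plaque-reduction assay on Vero cell monolayers infected with HSV-1 or HSV-2 (strain G). ED50 is the dose that cuts plaque number by 50%.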

Lymphocytic cell line = test: Inhibition of growth of normal human lymphocytic cells; conditions: read-out: ID50 (the source's name)
Human alphaherpesvirus 1 = test: Antiherpetic activity against HSV-1; conditions: read-out: ED50 (the source's name); how it was run: as §1
[1] = Homo sapiens, Lymphocytic cell line

Structure (SMILES) | EC50 (Human alphaherpesvirus 2; Human alphaherpesvirus 2) [nM] | IC50 (Lymphocytic cell line; [1]) [µM] | EC50 (Human alphaherpesvirus 1; Human alphaherpesvirus 1) [nM] | EC50 (Human alphaherpesvirus 2) [nM] | IC50 (Lymphocytic cell line) [µM] | EC50 (Human alphaherpesvirus 1) [nM]
Cc1cn([C@@H]2O[C@H](CO)[C@@H](O)[C@@H]2F)c(=O)nc1N | 800 | 0.8 | 640 | – | – | –
O=c1[nH]c(=O)n([C@@H]2O[C@H](CO)[C@@H](O)[C@H]2F)cc1I | 55 | 3.3 | 25 | – | – | –
O=c1ccn([C@@H]2O[C@H](CO)[C@@H](O)[C@H]2F)c(=O)[nH]1 | 6000 | > 100 | 800 | – | – | –
O=c1[nH]c(=O)n([C@H]2O[C@@H](CO)[C@H](O)[C@H]2F)cc1Br | 70 | 0.9 | 110 | – | – | –
Nc1nc(=O)n([C@H]2O[C@@H](CO)[C@H](O)[C@H]2F)cc1Br | 20 | 5 | 190 | – | – | –
Nc1nc(=O)n([C@@H]2O[C@H](CO)[C@@H](O)[C@@H]2Cl)cc1Br | > 100000 | > 100 | > 100000 | – | – | –
Nc1nc(=O)n([C@@H]2O[C@H](CO)[C@@H](O)[C@@H]2Cl)cc1I | 90 | 3.5 | 3400 | – | – | –
Cc1cn([C@@H]2O[C@H](CO)[C@@H](O)[C@@H]2Cl)c(=O)nc1N | 220 | 20 | > 100000 | – | – | –
Cc1cn([C@@H]2O[C@H](CO)[C@@H](O)[C@@H]2Br)c(=O)[nH]c1=O | > 100000 | 8 | > 100000 | – | – | –
Cc1cn([C@@H]2O[C@H](CO)[C@@H](O)[C@@H]2Cl)c(=O)[nH]c1=O | > 100000 | > 100 | > 100000 | – | – | –
Nc1ccn([C@@H]2O[C@H](CO)[C@@H](O)[C@@H]2Cl)c(=O)n1 | 3800 | 0.006 | 110 | – | – | –
Nc1ccn([C@@H]2O[C@H](CO)[C@@H](O)[C@@H]2Br)c(=O)n1 | 4400 | 0.2 | 3200 | – | – | –
Nc1nc(=O)n([C@@H]2O[C@H](CO)[C@@H](O)[C@@H]2Br)cc1I | 2200 | 0.2 | 9500 | – | – | –
Cc1cn([C@@H]2O[C@H](CO)[C@@H](O)[C@@H]2Br)c(=O)nc1N | 26200 | 34 | > 100000 | – | – | –
Nc1nc(=O)n([C@@H]2O[C@H](CO)[C@@H](O)[C@@H]2Br)cc1Br | > 100000 | 4.5 | > 100000 | – | – | –
Nc1ccn([C@@H]2O[C@H](CO)[C@@H](O)[C@@H]2F)c(=O)n1 | 300 | 0.6 | 120 | – | – | –
Nc1nc(=O)n([C@@H]2O[C@H](CO)[C@@H](O)[C@H]2F)cc1I (stereo in doubt; 3A) | – | – | – | 10 | 8.6 | 10
Nc1nc(=O)n([C@@H]2O[C@H](CO)[C@@H](O)[C@H]2F)cc1I (stereo in doubt; 9) | – | – | – | 27400 | 1.9 | 17900
Cc1cn([C@@H]2O[C@H](CO)[C@@H](O)[C@@H]2F)c(=O)[nH]c1=O [5-METHYL-2'-FLUOROARAURACIL] | 13 | 1 | 13 | – | – | –
